Experimental findings from ChEMBL document CHEMBL1126155, “Renin inhibitory pentols showing improved enteral bioavailability” (J Med Chem, 1992) are described below.

Each structure is given as a SMILES string.

In test [1] the target is T1, Renin (Homo sapiens, UniProt P00797).
T1 sequence (P00797 whole entry): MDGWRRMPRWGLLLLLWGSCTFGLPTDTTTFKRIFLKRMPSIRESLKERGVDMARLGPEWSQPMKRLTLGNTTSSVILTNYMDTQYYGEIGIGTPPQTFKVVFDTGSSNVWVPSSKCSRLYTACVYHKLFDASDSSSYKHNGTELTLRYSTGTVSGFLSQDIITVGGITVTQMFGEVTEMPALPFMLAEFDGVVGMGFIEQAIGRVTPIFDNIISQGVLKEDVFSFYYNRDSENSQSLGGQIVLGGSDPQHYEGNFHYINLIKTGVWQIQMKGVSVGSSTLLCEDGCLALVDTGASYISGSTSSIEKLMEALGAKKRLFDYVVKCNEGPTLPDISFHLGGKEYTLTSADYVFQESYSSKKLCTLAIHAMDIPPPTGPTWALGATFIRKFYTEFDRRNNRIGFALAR
Nature of the test: Concentration required for 50% inhibition of human kidney renin.

Test [2] addresses T1, Renin. The test can be described thus: Concentration required for 50% inhibition of human plasma renin. In kind it is cell-free. The method, boiled down: (§1)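 Plasma renin from dog, human, rat, rhesus monkey or sheep plasma; assayed by a previously described plasma method, modified to be buffered at pH 7.4; IC50 in M.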
For test [3], the target named is Cathepsin D (Homo sapiens, UniProt P07339). The test can be described thus: Concentration required for 50% inhibition of cathepsin D. The method, boiled down:
(§2)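 Pepsin and cathepsin D inhibition measured by an earlier-described method; inhibitor tested at concentrations up to 10^-4 M.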

Test [4] concerns the target Pepsin A (Homo sapiens, UniProt P0DJD9). The test can be described thus: Inhibition of pepsin. Put shortly: as §2
In test [5] the target is T2, Renin (Rattus norvegicus, UniProt P08424).
T2 sequence (P08424 whole entry): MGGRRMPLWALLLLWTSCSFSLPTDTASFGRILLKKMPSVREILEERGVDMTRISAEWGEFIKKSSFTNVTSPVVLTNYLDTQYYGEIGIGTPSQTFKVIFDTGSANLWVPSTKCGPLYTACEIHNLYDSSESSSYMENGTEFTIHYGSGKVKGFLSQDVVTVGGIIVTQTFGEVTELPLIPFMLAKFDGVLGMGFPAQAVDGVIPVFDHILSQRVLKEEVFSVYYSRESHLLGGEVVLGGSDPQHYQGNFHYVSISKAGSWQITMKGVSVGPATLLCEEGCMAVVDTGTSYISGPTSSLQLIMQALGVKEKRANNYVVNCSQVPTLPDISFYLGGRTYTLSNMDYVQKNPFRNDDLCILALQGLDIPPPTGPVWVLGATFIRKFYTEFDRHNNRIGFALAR
The test can be described thus: Concentration required for 50% inhibition of rat plasma renin. In kind it is cell-free. The method, boiled down: as §1

Test [6] concerns the target Renin (Canis familiaris). The test can be described thus: Concentration required for 50% inhibition of dog plasma renin.
Test [7] addresses Renin (Ovis aries). The test can be described thus: Concentration required for 50% inhibition of sheep plasma renin.
Test [8] addresses Renin (Macaca mulatta). The test can be described thus: Concentration required for 50% inhibition of rhesus monkey plasma renin.

Chain of Cathepsin D (P07339 65-162 limits assumed): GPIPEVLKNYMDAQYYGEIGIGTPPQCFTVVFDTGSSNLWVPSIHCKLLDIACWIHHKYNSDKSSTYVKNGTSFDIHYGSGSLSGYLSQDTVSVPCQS
Chain of Cathepsin D (P07339 169-412 limits assumed): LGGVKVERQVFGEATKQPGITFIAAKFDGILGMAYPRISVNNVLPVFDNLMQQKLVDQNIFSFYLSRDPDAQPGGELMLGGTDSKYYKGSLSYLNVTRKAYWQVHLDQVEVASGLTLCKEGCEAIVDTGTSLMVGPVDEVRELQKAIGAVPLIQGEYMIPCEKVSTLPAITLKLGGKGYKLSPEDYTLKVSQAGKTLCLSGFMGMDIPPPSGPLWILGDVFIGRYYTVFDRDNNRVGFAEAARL
Chain of Pepsin A (P0DJD9 whole entry): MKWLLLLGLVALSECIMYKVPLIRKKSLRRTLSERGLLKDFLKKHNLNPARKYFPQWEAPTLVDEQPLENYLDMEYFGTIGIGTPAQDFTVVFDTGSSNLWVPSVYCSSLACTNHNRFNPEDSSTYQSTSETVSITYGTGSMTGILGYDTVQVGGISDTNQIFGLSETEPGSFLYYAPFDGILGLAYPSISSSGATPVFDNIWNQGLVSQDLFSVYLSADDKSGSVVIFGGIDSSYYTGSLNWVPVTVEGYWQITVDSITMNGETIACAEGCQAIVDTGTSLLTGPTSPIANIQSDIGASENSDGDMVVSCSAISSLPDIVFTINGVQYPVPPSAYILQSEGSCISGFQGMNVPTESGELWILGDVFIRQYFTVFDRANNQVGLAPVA

What is called IC50 is the concentration that inhibits the measured activity by half. Consider `CN(CCN(C)C(=O)N1CCOCC1)C(=O)O[C@@H](Cc1ccccc1)C(=O)NC(Cc1cnc[nH]1)C(=O)N[C@@H](CC1CCCCC1)[C@@H](O)[C@@H](O)[C@H](O)[C@H](O)CO` (stereo partly specified), for which the IC50 came out at 2.4 nM in test [1] and 1.5 nM in test [2].
For `CCC[C@H](NC(=O)[C@H](Cc1ccccc1)NC(=O)[C@@H](N)[C@@H](C)CC)C(=O)N[C@@H](CC1CCCCC1)[C@@H](O)[C@@H](O)[C@H](O)[C@H](O)CO` the same measures were 50 nM and 110 nM.
For `CCC[C@H](NC(=O)[C@H](Cc1ccccc1)NC(=O)[C@@H](N)[C@@H](C)CC)C(=O)N[C@@H](CC1CCCCC1)[C@@H](O)[C@@H](O)[C@H](O)[C@@H](O)CO` the same measures were 120 nM and 420 nM.
Regarding `CC(C)(C)S(=O)(=O)CC(Cc1ccccc1)C(=O)NC(Cc1c[nH]cn1)C(=O)N[C@@H](CC1CCCCC1)[C@@H](O)[C@@H](O)[C@H](O)[C@H](O)CO` (stereo partly specified), the IC50 in test [3] was greater than 100000 nM; in test [4] it was greater than 100000 nM; in test [1] it was 4.4 nM; in test [2] it was 4.5 nM; in test [5], 8000 nM; in test [6] it was 110 nM. Further, the half-maximal inhibitory concentration (IC50) in test [7] was determined as 100 nM; in test [8], 11 nM.
Regarding `N[C@H]1CC[C@@H](C(=O)N[C@@H](Cc2ccccc2)C(=O)NC(Cc2c[nH]cn2)C(=O)N[C@@H](CC2CCCCC2)[C@@H](O)[C@@H](O)[C@H](O)[C@H](O)CO)CC1` (stereo partly specified), the IC50 in test [1] worked out at 12 nM; in test [2], 22 nM.
